# Like-named read-outs stand apart in the source and are kept apart here. Marks after values point to notes of the source that are not given here.
# Experiments:
# [1] = test system: CYP2D6; test: Calculation of the contribution of CYP2D6 to APZ metabolism; design: species or system healthy Japanese male volunteers; conditions: before CYP inhibition
# [2] = type: in vivo, healthy Japanese male volunteers; conditions: for AUC ratio (period II/period I) / CL/F ratio (period II/period I) / Cmax ratio (period II/period I) / t1/2,z ratio (period II/period I) / tmax difference (period II − period I): APZ + FLV vs APZ alone; for AUC ratio (period II/period I) / CL/F ratio (period II/period I) / Cmax ratio (period II/period I) / t1/2,z ratio (period II/period I): geometric mean ratio; for tmax difference (period II − period I): mean difference
# How it was run: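 Healthy Japanese men aged 20–40 y (BMI 18.5–25.0), CYP2D6-genotyped from blood DNA; 7 per genotype randomly selected. Period I: 3 mg APZ tablet orally, fasting; 34-day washout. Fluvoxamine pretreatment 6 days, then APZ given at SSRI steady state, fluvoxamine continued 14 days. Heparinized plasma sampled predose to 336 h, stored −20°C; APZ and DAPZ by LC-MS/MS. Mean ± SD; per-subject period II/I GMR.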
# [3] = APZ 3 mg with CYP3A4 inhibitor itraconazole 100 mg; Japanese EM subjects; cited from earlier work
# [4] = type: in vivo, healthy Japanese male volunteers; conditions: for AUC ratio (period II/period I) / CL/F ratio (period II/period I) / Cmax ratio (period II/period I) / t1/2,z ratio (period II/period I) / tmax difference (period II − period I): APZ + PRX vs APZ alone; for AUC ratio (period II/period I) / CL/F ratio (period II/period I) / Cmax ratio (period II/period I) / t1/2,z ratio (period II/period I): geometric mean ratio; for tmax difference (period II − period I): mean difference
# [5] = cited from earlier work
# [6] = test system: CYP2D6; conditions: coadministration of FLV (100 mg q.d.); cited from earlier work
# [7] = test system: CYP3A4; design: species or system healthy Japanese male volunteers; conditions: FLV 100 mg/day, calculated from APZ CL/F
# [8] = test system: CYP3A4; conditions: coadministration of FLV (100 mg q.d.); cited from earlier work
# [9] = clinical doses of PRX (20–30 mg q.d.); cited from earlier work
# [10] = CYP2D6 EM, APZ + FLV 100 mg/day (period II), single oral 3 mg APZ, mean ± SD
# [11] = CYP2D6 EM, APZ alone (period I), FLV group, single oral 3 mg APZ, mean ± SD
# [12] = CYP2D6 IM, APZ + FLV 100 mg/day (period II), single oral 3 mg APZ, mean ± SD
# [13] = CYP2D6 IM, APZ alone (period I), FLV group, single oral 3 mg APZ, mean ± SD
# [14] = male, human, plasma, oral, 3 mg
# [15] = CYP2D6 EM, APZ + PRX 20 mg/day (period II), single oral 3 mg APZ, mean ± SD
# [16] = CYP2D6 EM, APZ alone (period I), PRX group, single oral 3 mg APZ, mean ± SD
# [17] = CYP2D6 IM, APZ + PRX 20 mg/day (period II), single oral 3 mg APZ, mean ± SD
# [18] = CYP2D6 IM, APZ alone (period I), PRX group, single oral 3 mg APZ, mean ± SD
smiles,measurement,setting,value
"O=C1CCc2ccc(OCCCCN3CCN(c4cccc(Cl)c4Cl)CC3)cc2N1 [Aripiprazole, aripiprazole]",percent contribution of CYP2D6 to total CL/F (metabolic activity) of APZ,"[1]; CYP2D6 EM, FLV coadministration group",40%
same,percent contribution of CYP2D6 to total CL/F (metabolic activity) of APZ,"[1]; CYP2D6 EM, PRX coadministration group",62%
same,percent contribution of CYP2D6 to total CL/F (metabolic activity) of APZ,"[1]; CYP2D6 IM, FLV coadministration group",18%
same,percent contribution of CYP2D6 to total CL/F (metabolic activity) of APZ,"[1]; CYP2D6 IM, PRX coadministration group",24%
same,CL/F,[2]; [10],2.03 ± 0.46 L/h
same,AUC ratio (period II/period I),[2]; CYP2D6 EM,1.63^a
same,CL/F ratio (period II/period I),[2]; CYP2D6 EM,0.61^a
same,Cmax ratio (period II/period I),[2]; CYP2D6 EM,1.39^a
same,"t1/2,z ratio (period II/period I)",[2]; CYP2D6 EM,1.44^a
same,CL/F,[2]; [11],3.30 ± 0.59 L/h
same,decrease in CL/F by coadministration of fluvoxamine,[2]; CYP2D6 EMs,39%
same,CL/F,[2]; [12],1.26 ± 0.35 L/h
same,AUC ratio (period II/period I),[2]; CYP2D6 IM,1.65^a
same,CL/F ratio (period II/period I),[2]; CYP2D6 IM,0.60^a
same,Cmax ratio (period II/period I),[2]; CYP2D6 IM,1.27^a
same,"t1/2,z ratio (period II/period I)",[2]; CYP2D6 IM,1.49^a
same,tmax difference (period II − period I),[2]; CYP2D6 IM,0.00^b h
same,CL/F,[2]; [13],2.10 ± 0.69 L/h
same,decrease in CL/F by coadministration of fluvoxamine,[2]; CYP2D6 IMs,40%
same,decrease in CL/F in period II (FLV) compared with period I,[2]; both the IM and EM subjects,approximately 40%
same,AUC,[2]; [14],1540 ng·h/mL
same,Cmax,[2]; [14],15.3 ± 3.4 ng/mL
same,half-life,[2]; [14],4.39 ± 0.283 days
same,tmax,"[2]; male, human, plasma, oral, 3 mg, tmax, CYP2D6 IM, APZ alone (period I), FLV group, single oral 3 mg APZ, mean ± SD",3 ± 1.8 h
same,AUC,"[2]; male, human, plasma, po, 3 mg",935 ± 173 ng·h/mL
same,Cmax,"[2]; male, human, plasma, po, 3 mg",14.7 ± 2.9 ng/mL
same,decrease in CL/F,[3],27%
same,decrease in CL/F by coadministration of PRX,[4]; CYP2D6 EM subjects,58%
same,increase in Cmax by coadministration of PRX,[4]; CYP2D6 EM subjects,39%
same,CL/F,[4]; [15],2.22 ± 0.31 L/h
same,AUC ratio (period II/period I),[4]; CYP2D6 EM,2.40^a
same,CL/F ratio (period II/period I),[4]; CYP2D6 EM,0.42^a
same,Cmax ratio (period II/period I),[4]; CYP2D6 EM,1.39^a
same,"t1/2,z ratio (period II/period I)",[4]; CYP2D6 EM,1.83^a
same,CL/F,[4]; [16],5.42 ± 1.25 L/h
same,decrease in CL/F by coadministration of PRX,[4]; CYP2D6 IM subjects,23%
same,CL/F,[4]; [17],1.78 ± 0.20 L/h
same,AUC ratio (period II/period I),[4]; CYP2D6 IM,1.30^a
same,CL/F ratio (period II/period I),[4]; CYP2D6 IM,0.77^a
same,Cmax ratio (period II/period I),[4]; CYP2D6 IM,1.27^a
same,"t1/2,z ratio (period II/period I)",[4]; CYP2D6 IM,1.21^a
same,CL/F,[4]; [18],2.32 ± 0.33 L/h
same,interindividual variability in CL/F,"[4]; EM subjects of PRX group, APZ alone",23 % CV
same,interindividual variability in CL/F,"[4]; EM subjects, coadministration of PRX",14 % CV
same,interindividual variability in CL/F,"[4]; IM subjects of PRX group, APZ alone",14 % CV
same,AUC,[4]; [14],1320 ng·h/mL
same,Cmax,[4]; [14],14.5 ± 3.4 ng/mL
same,half-life,[4]; [14],4.44 ± 0.787 days
same,tmax,"[4]; male, human, plasma, oral, 3 mg, tmax, CYP2D6 IM, APZ alone (period I), PRX group, single oral 3 mg APZ, mean ± SD",3.3 ± 1.6 h
same,tmax,"[4]; male, human, plasma, oral, tmax, coadministration of APZ with PRX in period II",~2 h
same,AUC,"[4]; male, human, plasma, po, 3 mg",582 ± 150 ng·h/mL
same,Cmax,"[4]; male, human, plasma, po, 3 mg",12.6 ± 2.6 ng/mL
same,half-life,"[4]; male, human, plasma, po, 3 mg",2.53 ± 0.383 days
"O=c1ccc2ccc(OCCCCN3CCN(c4cccc(Cl)c4Cl)CC3)cc2[nH]1 [Dehydroaripiprazole, dehydroaripiprazole]",excretion in urine and feces,[5],almost no
same,Cmax,[2]; [10],1.6 ± 0.2 ng/mL
same,"t1/2,z",[2]; [10],227.8 ± 63.2 h
same,tmax,[2]; [10],72.0 ± 0.0 h
same,AUC ratio (period II/period I),[2]; CYP2D6 EM,2.05^a
same,Cmax ratio (period II/period I),[2]; CYP2D6 EM,1.23^a
same,"t1/2,z ratio (period II/period I)",[2]; CYP2D6 EM,2.00^a
same,tmax difference (period II − period I),[2]; CYP2D6 EM,12.00^b h
same,Cmax,[2]; [11],1.3 ± 0.3 ng/mL
same,"t1/2,z",[2]; [11],115.0 ± 39.6 h
same,tmax,[2]; [11],60.0 ± 13.1 h
same,Cmax,[2]; [12],1.2 ± 0.3 ng/mL
same,tmax,[2]; [12],157.7 ± 36.3 h
same,Cmax ratio (period II/period I),[2]; CYP2D6 IM,0.95^a
same,tmax difference (period II − period I),[2]; CYP2D6 IM,37.71^b h
same,Cmax,[2]; [13],1.2 ± 0.3 ng/mL
same,tmax,[2]; [13],120.0 ± 41.6 h
same,Cmax,[4]; [15],0.9 ± 0.1 ng/mL
same,tmax,[4]; [15],89.1 ± 38.5 h
same,AUC ratio (period II/period I),[4]; CYP2D6 EM,1.21
same,Cmax ratio (period II/period I),[4]; CYP2D6 EM,0.67
same,"t1/2,z ratio (period II/period I)",[4]; CYP2D6 EM,1.91
same,tmax difference (period II − period I),[4]; CYP2D6 EM,37.71 h
same,Cmax,[4]; [16],1.3 ± 0.3 ng/mL
same,"t1/2,z",[4]; [16],86.1 ± 10.7 h
same,tmax,[4]; [16],51.4 ± 16.6 h
same,Cmax,[4]; [17],0.8 ± 0.1 ng/mL
same,tmax,[4]; [17],133.7 ± 27.2 h
same,AUC ratio (period II/period I),[4]; CYP2D6 IM,0.89
same,Cmax ratio (period II/period I),[4]; CYP2D6 IM,0.88
same,"t1/2,z ratio (period II/period I)",[4]; CYP2D6 IM,0.73
same,tmax difference (period II − period I),[4]; CYP2D6 IM,30.71 h
same,Cmax,[4]; [18],1.0 ± 0.2 ng/mL
same,tmax,[4]; [18],103.0 ± 38.7 h
"COCCCC/C(=N\OCCN)c1ccc(C(F)(F)F)cc1 [FLV, fluvoxamine]",effect on the PK of desipramine and metoprolol (CYP2D6 substrates),[6],without significantly affecting
same,percent inhibition of CYP3A4 by coadministration of FLV,[7]; CYP2D6 EM subjects,64%
same,percent inhibition of CYP3A4 by coadministration of FLV,[7]; CYP2D6 IM subjects,48%
same,increase in blood concentration of CYP3A4 substrates,[8],several-fold
"Fc1ccc([C@@H]2CCNC[C@H]2COc2ccc3c(c2)OCO3)cc1 [PRX, paroxetine]",steady-state blood concentrations,[9],35 to 43 ng/mL

# From publication PMC3249179 (European Journal of Clinical Pharmacology, 2011)
